The values that follow come from the M2OR odorant receptor database.

Each structure is given as a SMILES string.

Conditions in all cases: stereoisomer not certain
One test has as its target T1, OR1G1 (Homo sapiens) (UniProt P47890).
T1 sequence (whole entry): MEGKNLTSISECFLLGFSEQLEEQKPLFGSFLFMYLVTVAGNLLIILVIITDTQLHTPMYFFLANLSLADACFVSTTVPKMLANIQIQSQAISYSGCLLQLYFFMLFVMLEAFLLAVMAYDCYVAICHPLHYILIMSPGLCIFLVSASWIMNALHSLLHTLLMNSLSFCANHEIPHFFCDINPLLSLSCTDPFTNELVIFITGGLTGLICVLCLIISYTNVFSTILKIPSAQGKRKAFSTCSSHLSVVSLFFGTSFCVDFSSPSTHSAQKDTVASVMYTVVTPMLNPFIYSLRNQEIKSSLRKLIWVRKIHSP
A digest of the protocol: (§1)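 Transient luciferase assays in mammalian cell lines were common, though methods varied by source. The values come from published papers and their supplementary material, with extra details from the original authors when needed. Responsive refers to a measured signal the original authors judged statistically different from baseline, and non-responsive (inactive) to the remainder.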

For another test, the target named is T2, OR1L3 (Homo sapiens) (UniProt Q8NH93).
T2 sequence (whole entry): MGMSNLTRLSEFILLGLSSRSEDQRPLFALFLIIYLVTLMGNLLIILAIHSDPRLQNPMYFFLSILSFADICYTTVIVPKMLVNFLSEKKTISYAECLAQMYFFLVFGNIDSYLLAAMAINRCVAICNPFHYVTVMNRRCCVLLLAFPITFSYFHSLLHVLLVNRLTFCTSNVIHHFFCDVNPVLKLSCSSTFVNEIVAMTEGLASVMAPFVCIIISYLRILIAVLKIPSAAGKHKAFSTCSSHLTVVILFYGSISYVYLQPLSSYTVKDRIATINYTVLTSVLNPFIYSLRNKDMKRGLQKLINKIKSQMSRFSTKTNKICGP
A digest of the protocol:
as §1

The next test concerns the target T3, OR1N1 (Homo sapiens) (UniProt Q8NGS0).
T3 sequence (whole entry): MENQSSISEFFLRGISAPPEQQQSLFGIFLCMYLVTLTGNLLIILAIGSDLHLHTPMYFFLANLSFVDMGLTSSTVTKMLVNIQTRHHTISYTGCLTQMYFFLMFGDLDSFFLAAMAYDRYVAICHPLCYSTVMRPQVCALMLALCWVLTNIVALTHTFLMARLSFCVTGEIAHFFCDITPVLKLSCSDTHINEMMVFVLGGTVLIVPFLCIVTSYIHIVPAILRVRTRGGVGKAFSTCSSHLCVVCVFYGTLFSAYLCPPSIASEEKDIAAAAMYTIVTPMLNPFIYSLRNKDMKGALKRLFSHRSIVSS
Summed up: as §1
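Note: active if original authors judged signal statistically different from baseline.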

`CCCCCCO`: the “odorant receptor agonist call” value with OR1G1 (Homo sapiens) was “active”.

For the compound `CCCC(C)C(=O)OCC` (stereo not given), in the test with OR1L3 (Homo sapiens), the “odorant receptor agonist call” value is “inactive”.

In the case of `CCCCCC1COCCC1OC(C)=O` (stereo not given), the “odorant receptor agonist call” value with OR1G1 (Homo sapiens) and in the test with OR1L3 (Homo sapiens) was “inactive” throughout.

Consider `CCCCC1CCC(=O)O1` (stereo not given), for which the “odorant receptor agonist call” value with OR1G1 (Homo sapiens) and with OR1L3 (Homo sapiens) was “inactive” each time.

Regarding `CC1CC(C)(c2ccccc2)CO1` (stereo not given), the “odorant receptor agonist call” value in the test with OR1G1 (Homo sapiens) and in the test with OR1L3 (Homo sapiens) was “inactive” throughout.

With `C=C(C)C1CC=C(C)CC1` (stereo not given), in the test with OR1G1 (Homo sapiens), the “odorant receptor agonist call” value was “active”.

Take `CC(CC=O)c1ccc(C(C)(C)C)cc1` (stereo not given): the “odorant receptor agonist call” value in the test with OR1G1 (Homo sapiens) and with OR1L3 (Homo sapiens) was “inactive” in each case.

On to `O=c1ccc2ccccc2o1`, for which the “odorant receptor agonist call” value with OR1G1 (Homo sapiens) is “active”.

For `CC1=CCC2CC1C2(C)C` (stereo not given), the “odorant receptor agonist call” value with OR1G1 (Homo sapiens) and in the test with OR1L3 (Homo sapiens) was “inactive” each time.

As for `CC(C)=CCCC(C)=CCO`, the “odorant receptor agonist call” value with OR1G1 (Homo sapiens) is “active”. Moreover, the “odorant receptor agonist call” value in the test with OR1L3 (Homo sapiens) is “inactive”.

Consider `C=CC(C)(O)CCC=C(C)CCC=C(C)C` (stereo not given), for which the “odorant receptor agonist call” value in the test with OR1G1 (Homo sapiens) and with OR1L3 (Homo sapiens) was “inactive” in each case.

For the compound `CC(C)(C)C1CCCCC1OCCCCO` (stereo not given), the “odorant receptor agonist call” value in the test with OR1G1 (Homo sapiens) and with OR1L3 (Homo sapiens) was “inactive” throughout.

In the case of `C=CCOC(=O)COCCC(C)C`, the “odorant receptor agonist call” value with OR1G1 (Homo sapiens) and with OR1L3 (Homo sapiens) was “inactive” each time.

Regarding `CC(=O)C=CC1=C(C)CCCC1(C)C`, the “odorant receptor agonist call” value with OR1G1 (Homo sapiens) and in the test with OR1L3 (Homo sapiens) was “inactive” in each case.

For the compound `CC(=O)OCc1ccccc1`, the “odorant receptor agonist call” value in the test with OR1G1 (Homo sapiens) and in the test with OR1L3 (Homo sapiens) was “inactive” throughout.

As to `CCOC(=O)CC1(C)OCCO1`, the “odorant receptor agonist call” value with OR1G1 (Homo sapiens) and in the test with OR1L3 (Homo sapiens) was “inactive” throughout.

Consider `CCC(=O)C=CC1C(C)=CCCC1(C)C` (stereo not given), for which the “odorant receptor agonist call” value in the test with OR1G1 (Homo sapiens) and with OR1L3 (Homo sapiens) was “inactive” throughout.

With `CCCCCCC(C)=O`, in the test with OR1G1 (Homo sapiens), the “odorant receptor agonist call” value is “inactive”.

Consider `COC1CC2CC1C1CC(C=O)CC21` (stereo not given), for which the “odorant receptor agonist call” value with OR1G1 (Homo sapiens) and in the test with OR1L3 (Homo sapiens) was “inactive” in each case.

For the compound `CCCCCC(=O)OCC`, the “odorant receptor agonist call” value in the test with OR1G1 (Homo sapiens) was “inactive”.

For `O=C([O-])CCCCCCCC(=O)[O-].[H+].[H+]`, the “odorant receptor agonist call” value with OR1N1 (Homo sapiens) is “inactive”.

For the compound `CC=CC(=O)C1C(C)=CCCC1(C)C` (stereo not given), in the test with OR1G1 (Homo sapiens), the “odorant receptor agonist call” value is “inactive”. Besides, the “odorant receptor agonist call” value with OR1L3 (Homo sapiens) was “active”.

Regarding `COc1ccc(C)cc1`, the “odorant receptor agonist call” value with OR1G1 (Homo sapiens) and with OR1L3 (Homo sapiens) was “inactive” in each case.

With `CCCCCC1C(=O)CCC1CC(=O)OC` (stereo not given), in the test with OR1G1 (Homo sapiens), the “odorant receptor agonist call” value was “active”. In addition, the “odorant receptor agonist call” value with OR1L3 (Homo sapiens) was “inactive”.

Turning to `CCC=C(C)C(O)CCCCC` (stereo not given), the “odorant receptor agonist call” value with OR1G1 (Homo sapiens) and with OR1L3 (Homo sapiens) was “inactive” each time.

In the case of `OCc1ccccc1`, the “odorant receptor agonist call” value with OR1G1 (Homo sapiens) is “active”. Also, the “odorant receptor agonist call” value with OR1L3 (Homo sapiens) is “inactive”.

For `CCCCCCCCC(C)=O`, in the test with OR1G1 (Homo sapiens), the “odorant receptor agonist call” value is “inactive”.

`CCCCCCCCC(OC(C)=O)OC(C)=O`: in the test with OR1G1 (Homo sapiens), the “odorant receptor agonist call” value is “active”. Moreover, the “odorant receptor agonist call” value with OR1L3 (Homo sapiens) was “inactive”.

Take `CC(C)=CCCC(C)CC=O` (stereo not given): the “odorant receptor agonist call” value with OR1G1 (Homo sapiens) was “active”. In addition, the “odorant receptor agonist call” value in the test with OR1L3 (Homo sapiens) is “inactive”.

Consider `Cc1ccc(C(C)C)cc1O`, for which the “odorant receptor agonist call” value in the test with OR1G1 (Homo sapiens) and with OR1L3 (Homo sapiens) was “inactive” throughout.

Take `CCCCCCCO`: the “odorant receptor agonist call” value with OR1G1 (Homo sapiens) was “active”.

As to `CCc1ccc(CC(C)(C)C=O)cc1`, in the test with OR1L3 (Homo sapiens), the “odorant receptor agonist call” value is “inactive”.

Consider `CCCCCCCCCCCC=O`, for which the “odorant receptor agonist call” value in the test with OR1G1 (Homo sapiens) is “inactive”.

Turning to `CC(C)CCCC(C)(C)O`, the “odorant receptor agonist call” value with OR1G1 (Homo sapiens) and in the test with OR1L3 (Homo sapiens) was “inactive” throughout.

For `Cc1occc(=O)c1OC(=O)C(C)C`, the “odorant receptor agonist call” value in the test with OR1L3 (Homo sapiens) was “inactive”.

`C=CC(C)(CCC=C(C)C)OC(C)=O` (stereo not given): the “odorant receptor agonist call” value with OR1G1 (Homo sapiens) and in the test with OR1L3 (Homo sapiens) was “inactive” in each case.
